Measured values reported in ChEMBL document CHEMBL1122671, “Anticonvulsant activity of some 4-aminobenzamides” (J Med Chem, 1984).

Tests used:
Mus musculus [1] = assay: Anticonvulsant activity against MES (maximal electroshock) induced seizure in mice at 4 hr; d = No Activity at 300 mg/kg.; format: functional, organism-based; parameters: dose 300 mg/kg
Method in brief: (§1)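 Male Carworth Farms number-one mice received the compound ip in 30% polyethylene glycol 400. Doses were 30, 100 and 300 mg/kg, with 600 mg/kg in some cases. Maximal electroshock seizure protection was scored at 30 min and 4 h after dosing. Activity is coded by the lowest effective dose.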

Mus musculus [2] = species: Mus musculus; assay: Evaluation of inhibitory activity against scMet induced convulsions in mice; format: functional
Mus musculus [3] = assay: Anticonvulsant activity against scMet (subcutaneous metrazole) induced seizure in mice at 30 min; d = No activity at 300 mg/kg.; format: functional, organism-based; parameters: dose 300 mg/kg
[4] = Protective index (PI) which is defined as the ratio of TD50 to the ED50 (MES).; format: functional
Method in brief: (§2)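 Both values come from ip dosing in 30% PEG 400 to male Carworth Farms number-one mice and were derived by the graphical method.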

Mus musculus [5] = assay: Evaluated for toxicity by using rotarod test in mice at 4 hr; ++ = Activity at 300 mg/kg.; format: organism-based; parameters: dose 300 mg/kg; settings: in vivo
Method in brief: (§3)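 Neurotoxicity in male Carworth Farms number-one mice dosed ip in 30% PEG 400 at 30, 100, 300 and sometimes 600 mg/kg, tested 30 min or 4 h later. Mice placed on a 1-in. knurled rod rotating at 6 rpm; toxicity means failure to stay on the rod for 1 min. Scored by the lowest toxic dose; footnotes record loss of righting reflex or lethality.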

Mus musculus [6] = assay: Anticonvulsant activity against scMet (subcutaneous metrazole) induced seizure in mice at 4 hr; d = No activity at 300 mg/kg.; format: functional, organism-based; parameters: dose 300 mg/kg
Mus musculus [7] = assay: Evaluation of neurologic deficit by rotarod procedure in mice*-No activity at 300 mg/kg; format: functional
Method in brief: (§4)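 Male Carworth Farms number-one mice were dosed ip (30% PEG 400 vehicle) and placed on a 1-in. knurled plastic rod rotating at 6 rpm. Neurotoxicity meant failure to stay on the rod for 1 min. TD50 was determined graphically.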

Mus musculus [8] = assay: Anticonvulsant activity against MES (maximal electroshock) induced seizure in mice at 30 min; +++ = Activity at 100 mg/kg.; format: functional, organism-based; parameters: dose 100 mg/kg; method in brief: as §1
[9] = Protective index (PI) which is defined as the ratio of TD50 to the ED50 (ScMet).; format: functional; method in brief: as §2
Mus musculus [10] = assay: Evaluated for toxicity by using rotarod test at in mice 30 min; +++ = Activity at 100 mg/kg, *-Loss of righting reflex at less than 300 mg/kg,LD50 less than 600 mg/kg; format: organism-based; settings: in vivo, 0.5 h; method in brief: as §3
Mus musculus [11] = assay: Anticonvulsant activity against MES (maximal electroshock) induced seizure in mice at 4 hr; + indicates activity at 600 mg/kg.; format: functional, organism-based; parameters: dose 600 mg/kg
Method in brief: (§5)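 Male Carworth Farms number-one mice; compounds in 30% polyethylene glycol 400, given ip at 30, 100 and 300 mg/kg, some also at 600 mg/kg. Maximal electroshock challenge at 30 min or 4 h after dosing. Scored by the lowest dose giving protection (++++ 30, +++ 100, ++ 300, + 600 mg/kg; - none at 600).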

Mus musculus [12] = assay: Anticonvulsant activity against scMet (subcutaneous metrazole) induced seizure in mice at 4 hr; - indicates no activity at 600 mg/kg.; format: functional, organism-based; parameters: dose 600 mg/kg
Method in brief: (§6)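 Male Carworth Farms number-one mice dosed ip (30% PEG 400) at 30, 100, 300 and in some cases 600 mg/kg. Pentylenetetrazole 85 mg/kg given sc as a 0.5% solution in the posterior midline, at 30 min or 4 h. Protection means no clonic spasm of at least 5 s within 30 min. Scored by the lowest protective dose.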

Mus musculus [13] = assay: Anticonvulsant activity against scMet (subcutaneous metrazole) induced seizure in mice at 30 min; + indicates activity at 600 mg/kg.; format: functional, organism-based; parameters: dose 600 mg/kg; method in brief: as §6
Mus musculus [14] = assay: Evaluated for toxicity by using rotarod test in mice at 4 hr; - indicates no activity at 600 mg/kg.; format: organism-based; parameters: dose 600 mg/kg; settings: in vivo; method in brief: as §3
Mus musculus [15] = assay: Evaluated for toxicity by using rotarod test at in mice 30 min; - indicates no activity at 600 mg/kg.; format: organism-based; parameters: dose 600 mg/kg; settings: in vivo, 0.5 h; method in brief: as §3
Mus musculus [16] = assay: Anticonvulsant activity against MES (maximal electroshock) induced seizure in mice at 30 min; + indicates activity at 600 mg/kg.; format: functional, organism-based; parameters: dose 600 mg/kg; method in brief: as §5
Mus musculus [17] = species: Mus musculus; assay: Evaluation of neurologic deficit by rotarod procedure in mice; format: functional; method in brief: as §4
Mus musculus [18] = assay: Anticonvulsant activity against scMet (subcutaneous metrazole) induced seizure in mice at 4 hr; - = No activity at 600 mg/kg.; format: functional, organism-based; parameters: dose 600 mg/kg; method in brief: as §6
Mus musculus [19] = assay: Evaluated for toxicity by using rotarod test at in mice 30 min; +++ = Activity at 100 mg/kg,*- Loss of righting reflex at less than 600 mg/kg; format: organism-based; settings: in vivo, 0.5 h; method in brief: as §3
Mus musculus [20] = assay: Anticonvulsant activity against scMet (subcutaneous metrazole) induced seizure in mice at 30 min; +++ = Activity at 100 mg/kg.; format: functional, organism-based; parameters: dose 100 mg/kg
Mus musculus [21] = assay: Anticonvulsant activity against MES (maximal electroshock) induced seizure in mice at 4 hr; ++ = Activity at 300 mg/kg.; format: functional, organism-based; parameters: dose 300 mg/kg; method in brief: as §1
Mus musculus [22] = assay: Anticonvulsant activity against scMet (subcutaneous metrazole) induced seizure at dose 300 mg/kg in mice at 30 min; ++ = Activity at 300 mg/kg.; format: functional, organism-based
Mus musculus [23] = assay: Anticonvulsant activity against scMet (subcutaneous metrazole) induced seizure at dose 600 mg/kg in mice at 4 hr; - = No activity at 600 mg/kg.; format: functional, organism-based
Mus musculus [24] = assay: Evaluated for toxicity by using rotarod test in mice at 4 hr; - = No activity at 600 mg/kg.; format: organism-based; parameters: dose 600 mg/kg; settings: in vivo; method in brief: as §3
Mus musculus [25] = assay: Evaluated for toxicity by using rotarod test at dose 600 mg/kg in mice 30 min; - = No activity at 600 mg/kg.; format: organism-based; settings: in vivo, 0.5 h; method in brief: as §3
Mus musculus [26] = assay: Anticonvulsant activity against MES (maximal electroshock) induced seizure at dose 600 mg/kg in mice at 4 hr; - = No activity at 600 mg/kg.; format: functional, organism-based; method in brief: as §1
Mus musculus [27] = assay: Anticonvulsant activity against MES (maximal electroshock) induced seizure at dose 600 mg/kg in mice at 30 min; - = No activity at 600 mg/kg.; format: functional, organism-based; method in brief: as §1
Mus musculus [28] = assay: Anticonvulsant activity against scMet (subcutaneous metrazole) induced seizure in mice at 4 hr; + = Activity at 600 mg/kg.; format: functional, organism-based; parameters: dose 600 mg/kg
Mus musculus [29] = assay: Anticonvulsant activity against scMet (subcutaneous metrazole) induced seizure in mice at 30 min; ++ = Activity at 300 mg/kg.; format: functional, organism-based; parameters: dose 300 mg/kg
Mus musculus [30] = assay: Evaluated for toxicity by using rotarod test in mice at 4 hr; + = Activity at 600 mg/kg.; format: organism-based; parameters: dose 600 mg/kg; settings: in vivo; method in brief: as §3
Mus musculus [31] = assay: Anticonvulsant activity against MES (maximal electroshock) induced seizure in mice at 30 min; ++ = Activity at 300 mg/kg.; format: functional, organism-based; parameters: dose 300 mg/kg; method in brief: as §1
Mus musculus [32] = assay: Evaluated for toxicity by using rotarod test at in mice 30 min; + = Activity at 600 mg/kg.; format: organism-based; parameters: dose 600 mg/kg; settings: in vivo, 0.5 h; method in brief: as §3
Mus musculus [33] = assay: Anticonvulsant activity against MES (maximal electroshock) induced seizure in mice at 4 hr; +++ = Activity at 100 mg/kg.; format: functional, organism-based; parameters: dose 100 mg/kg; method in brief: as §1
Mus musculus [34] = assay: Evaluated for toxicity by using rotarod test at in mice 30 min; ++ indicates activity at 300 mg/kg.; format: organism-based; parameters: dose 300 mg/kg; settings: in vivo, 0.5 h; method in brief: as §3
[35] = Evaluation of neurologic deficit by rotarod procedure in mice.; format: ADME, organism-based; settings: mouse, in vivo; method in brief: as §4
Mus musculus [36] = assay: Evaluated for toxicity by using rotarod test in mice at 4 hr; + indicates activity at 600 mg/kg.; format: organism-based; parameters: dose 600 mg/kg; settings: in vivo; method in brief: as §3

Q: For `CCCCNC(=O)c1ccc(N)cc1`, which Activity (Mus musculus [1]) is on record?
A: No activity

Q: What about the ED50 (Mus musculus [2]) of the same molecule?
A: 83 mg/kg

Q: What about the Activity (Mus musculus [3]) of the same molecule?
A: No activity

Q: And the PI [4]?
A: 2.2

Q: And the Toxicity (Mus musculus [5])?
A: Activity at 100 mg/kg, *-Loss of righting reflex at < 300mg/kg,LD50 < 600 mg/kg

Q: And the Activity (Mus musculus [6])?
A: No activity

Q: And the TD50 (Mus musculus [7])?
A: 105 mg/kg

Q: What about the Activity (Mus musculus [8]) of the same molecule?
A: Activity at 100 mg/kg

Q: What about the PI [9] of the same molecule?
A: 1.3

Q: What about the Toxicity (Mus musculus [10]) of the same molecule?
A: Activity at 100 mg/kg, *-Loss of righting reflex at < 300mg/kg,LD50 < 600 mg/kg

Q: Which results are given for `CC(Cc1ccccc1)NC(=O)c1ccc(N)cc1` (stereo unspecified)?
A: Activity (Mus musculus [11]): activity at 600 mg/kg; Activity (Mus musculus [12]): Not toxic; Activity (Mus musculus [13]): activity at 600 mg/kg; Toxicity (Mus musculus [14]): Not toxic; Toxicity (Mus musculus [15]): Not toxic; Activity (Mus musculus [16]): activity at 600 mg/kg

Q: Which TD50 (Mus musculus [17]) does the source give for `CCC1(c2ccccc2)C(=O)NC(=O)NC1=O` [PHENOBARBITAL] here?
A: 69 mg/kg

Q: With `Nc1ccc(C(=O)Nc2ccccc2)cc1` as the molecule, how does the Activity (Mus musculus [18]) read?
A: Not toxic

Q: What about the Toxicity (Mus musculus [19]) of the same molecule?
A: Activity at 100 mg/kg,*- Loss of righting reflex at < 600 mg/kg

Q: And the Activity (Mus musculus [20])?
A: Activity at 100 mg/kg

Q: And the TD50 (Mus musculus [17])?
A: 111 mg/kg

Q: And the PI [4]?
A: 2.2

Q: And the Toxicity (Mus musculus [5])?
A: Activity at 100 mg/kg,*- Loss of righting reflex at < 600 mg/kg

Q: And the Activity (Mus musculus [21])?
A: Activity at 100 mg/kg

Q: And the PI [9]?
A: 1.9

Q: With `NC(=O)c1ccc(N)cc1` as the molecule, how does the Activity (Mus musculus [22]) read?
A: Activity at 300 mg/kg

Q: What about the Activity (Mus musculus [23]) of the same molecule?
A: Not toxic

Q: What about the Toxicity (Mus musculus [24]) of the same molecule?
A: Not toxic

Q: What about the Toxicity (Mus musculus [25]) of the same molecule?
A: Not toxic

Q: And the Activity (Mus musculus [26])?
A: Not toxic

Q: What about the Activity (Mus musculus [27]) of the same molecule?
A: Not toxic

Q: Which Activity (Mus musculus [28]) does the source give for `Nc1ccc(C(=O)NCCc2ccccc2)cc1` here?
A: Activity at 300 mg/kg

Q: What about the Activity (Mus musculus [29]) of the same molecule?
A: Activity at 300 mg/kg

Q: What about the Activity (Mus musculus [21]) of the same molecule?
A: Activity at 300 mg/kg

Q: What about the Toxicity (Mus musculus [30]) of the same molecule?
A: Activity at 600 mg/kg

Q: And the Activity (Mus musculus [31])?
A: Activity at 300 mg/kg

Q: And the Toxicity (Mus musculus [32])?
A: Activity at 600 mg/kg

Q: Which Activity (Mus musculus [12]) does the source give for `Nc1ccc(C(=O)NC2CCCCC2)cc1` here?
A: Not toxic

Q: What about the Activity (Mus musculus [33]) of the same molecule?
A: Activity at 100 mg/kg

Q: And the Activity (Mus musculus [20])?
A: Activity at 100 mg/kg

Q: And the PI [4]?
A: 2.8

Q: What about the Toxicity (Mus musculus [34]) of the same molecule?
A: activity at 300 mg/kg

Q: What about the Activity (Mus musculus [8]) of the same molecule?
A: Activity at 100 mg/kg

Q: What about the PI [9] of the same molecule?
A: 1.5

Q: What about the TD50 [35] of the same molecule?
A: 189 mg/kg

Q: What about the Toxicity (Mus musculus [36]) of the same molecule?
A: activity at 300 mg/kg
